# ChEMBL document CHEMBL1933056, “Cytotoxic potential of novel 6,7-dimethoxyquinazolines” (Eur J Med Chem, 2012)
# Calls of active or inactive are those of the source. The rule behind the calls is not given here.
# Experiments:
# HEY = experiment: Cytotoxicity against human HEY cells at 10 uM after 72 hrs by MTT assay; format: functional
# How it was run: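 Single-concentration MTT screen, continuous 72 h exposure at 10 µM (diluted from a 10 mM DMSO stock). MTT was added at 0.5 mg/mL final for 4 h at 37 °C, the formazan was dissolved in DMSO and absorbance read at 570 nm. Result given as % cells killed, (1 − A/C) × 100, done in triplicate. HEY cells were grown in RPMI 1640 with 10% FBS and 2 mM glutamine.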
# HCT-116 [1] = experiment: Cytotoxicity against p53-positive human HCT116 cells after 72 hrs by MTT assay; format: functional, cell-based; settings: HCT-116, 72 h
# How it was run: (§1)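 Cells seeded, allowed to attach, then exposed to the drug continuously for 72 h over multiple doses. MTT was added at 0.5 mg/mL final for 4 h at 37 °C, solubilized in DMSO and read at 570 nm. Inhibition = (1 − A/C) × 100. IC50 was taken from a plot of log concentration versus % inhibition, assays in triplicate, with SD from at least three independent experiments.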
# HCT-116 [2] = experiment: Cytotoxicity against p53-deficient human HCT116 cells after 72 hrs by MTT assay; format: functional, cell-based; settings: HCT-116, 72 h; how it was run: as §1
# HCT-116 [3] = experiment: Cytotoxicity against p53-positive human HCT116 cells at 10 uM after 72 hrs by MTT assay; format: functional
# HCT-116 [4] = experiment: Cytotoxicity against p53-deficient human HCT116 cells at 10 uM after 72 hrs by MTT assay; format: functional
# HCT-116 [5] = experiment: Induction of cell cycle arrest in p53-deficient human HCT116 cells assessed as accumulation at G2/M phase at 1 uM after 48 hrs by flow cytometric analysis (reference value: 24.5%); format: functional
# HCT-116 [6] = experiment: Growth inhibition of p53-positive human HCT116 cells at > 5 uM after 24 hrs by crystal violet staining-based microscopic analysis; format: functional, cell-based
# How it was run: (§2)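 Cells plated at 100 cells/well and left to attach overnight. Serial compound dilutions were applied for 24 h, followed by a PBS wash and culture in drug-free medium for 8-10 days until colonies formed. Colonies were fixed in 1% glutaraldehyde for 30 min, stained with 2% crystal violet for 30 min, imaged and counted. Values are the mean of at least three independent experiments.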
# HCT-116 [7] = experiment: Induction of cell cycle arrest in p53-deficient human HCT116 cells assessed as accumulation at G0/G1 phase at 1 uM after 48 hrs by flow cytometric analysis (reference value: 60%); format: functional
# HCT-116 [8] = experiment: Induction of cell cycle arrest in p53-deficient human HCT116 cells assessed as accumulation at S phase at 1 uM after 48 hrs by flow cytometric analysis (reference value: 13.5%); format: functional
# HCT-116 [9] = experiment: Induction of cell cycle arrest in p53-deficient human HCT116 cells assessed as accumulation at G0/G1 phase at 1 uM after 24 hrs by flow cytometric analysis (reference value: 60%); format: functional
# HCT-116 [10] = experiment: Induction of cell cycle arrest in p53-deficient human HCT116 cells assessed as accumulation at G2/M phase at 1 uM after 24 hrs by flow cytometric analysis (reference value: 24.5%); format: functional
# HCT-116 [11] = experiment: Anticlonogenic activity against p53-positive human HCT116 cells assessed as inhibition of colony formation at 0.1 to 20 uM after 24 hrs by crystal violet staining-based microscopic analysis; format: functional, cell-based; how it was run: as §2
# HCT-116 [12] = experiment: Growth inhibition of p53-deficient human HCT116 cells at > 5 uM after 24 hrs by crystal violet staining-based microscopic analysis; format: functional, cell-based; how it was run: as §2
# HCT-116 [13] = experiment: Anticlonogenic activity against p53-deficient human HCT116 cells assessed as inhibition of colony formation at 0.1 to 20 uM after 24 hrs by crystal violet staining-based microscopic analysis; format: functional, cell-based; how it was run: as §2
# HCT-116 [14] = experiment: Induction of cell cycle arrest in p53-deficient human HCT116 cells assessed as accumulation at S phase at 1 uM after 24 hrs by flow cytometric analysis (reference value: 13.5%); format: functional
# HCT-116 [15] = experiment: Growth inhibition of p53-positive human HCT116 cells at > 1 uM after 24 hrs by crystal violet staining-based microscopic analysis; format: functional, cell-based; how it was run: as §2
# HCT-116 [16] = experiment: Growth inhibition of p53-deficient human HCT116 cells at > 1 uM after 24 hrs by crystal violet staining-based microscopic analysis; format: functional, cell-based; how it was run: as §2
Compound,Activity (HEY) [%],IC50 (HCT-116 [1]) [µM],IC50 (HCT-116 [2]) [µM],Activity (HCT-116 [3]) [%],Activity (HCT-116 [4]) [%],further results
COc1cc2nc(Cc3ccc(Cl)cc3)[nH]c(=O)c2cc1OC,49,9,> 10,63,57,–
CCCCn1c(-c2ccc(NC(C)=O)cc2)nc2cc(OC)c(OC)cc2c1=O,6,–,–,19,17,–
COc1cc2nc(-c3cccc(C)c3)nc(N=[N+]=[N-])c2cc1OC,42,9,> 10,55,71,–
COc1ccc(NCc2nc3cc(OC)c(OC)cc3c(=O)[nH]2)cc1,19,–,–,38,22,–
CCCCn1c(-c2ccc(NS(C)(=O)=O)cc2)nc2cc(OC)c(OC)cc2c1=O,0.5,–,–,6,4,–
COc1cc2nc(Nc3ccccc3-c3ccccc3NS(C)(=O)=O)nc(N)c2cc1OC,94,6,5,95,95,Activity (HCT-116 [5]): 34.5%; growth inhibition (GI) (HCT-116 [6]): Active; Activity (HCT-116 [7]): 54.5%; Activity (HCT-116 [8]): 9%; Activity (HCT-116 [9]): 61%; Activity (HCT-116 [10]): 23%; Activity (HCT-116 [11]): Active; growth inhibition (GI) (HCT-116 [12]): Active; Activity (HCT-116 [13]): Active; Activity (HCT-116 [14]): 14%
COc1cc2nc(-c3cccc(Cl)c3)nc(N)c2cc1OC,3,–,–,19,2,–
COc1cccc(-c2nc(N)c3cc(OC)c(OC)cc3n2)c1,7,–,–,19,20,–
COc1cc2nc(CNc3ccc(NS(C)(=O)=O)cc3)[nH]c(=O)c2cc1OC,9,–,–,28,14,–
COc1cc2nc(-c3cccc(NC(C)=O)c3)[nH]c(=O)c2cc1OC,12,–,–,16,22,–
COc1ccc(-c2nc3cc(OC)c(OC)cc3c(=O)[nH]2)cc1,2,–,–,10,3,–
COc1cc2nc(-c3ccccc3Cl)nc(N=[N+]=[N-])c2cc1OC,43,8,> 10,50,63,–
COc1cc2nc(Cc3cccc4ccccc34)[nH]c(=O)c2cc1OC,66,1.7,0.7,80,79,growth inhibition (GI) (HCT-116 [15]): Active; Activity (HCT-116 [11]): Active; growth inhibition (GI) (HCT-116 [16]): Active; Activity (HCT-116 [13]): Active
COc1cc2nc(-c3ccccc3Cl)nc(N)c2cc1OC,4,–,–,18,–,–
COc1cc2nc(CNc3cccc(NS(C)(=O)=O)c3)[nH]c(=O)c2cc1OC,23,–,–,34,31,–
COc1cc2nc(-c3cccc(C)c3)nc(N)c2cc1OC,6,–,–,20,27,–
COc1cc2nc(Cc3ccccc3Cl)[nH]c(=O)c2cc1OC,35,9,> 10,59,50,–
COc1cc2nc(-c3ccc(C)cc3)nc(N)c2cc1OC,2,–,–,5,16,–
COc1cc2nc(-c3cccc(Cl)c3)nc(N=[N+]=[N-])c2cc1OC,35,10,10,56,45,–
COc1cc2nc(Nc3ccc([N+](=O)[O-])cc3)nc(N)c2cc1OC,4,–,–,42,22,–
CCCCn1c(-c2cccc(-c3nnn[nH]3)c2)nc2cc(OC)c(OC)cc2c1=O,4,–,–,13,3,–
COc1cccc(-c2nc(N=[N+]=[N-])c3cc(OC)c(OC)cc3n2)c1,13,–,–,25,24,–
COc1ccc(-c2nc(N)c3cc(OC)c(OC)cc3n2)cc1,17,–,–,21,42,–
COc1cc2nc(-c3ccc(C)cc3)nc(N=[N+]=[N-])c2cc1OC,29,8,9,47,66,–
CCCCn1c(-c2cccc(NS(C)(=O)=O)c2)nc2cc(OC)c(OC)cc2c1=O,9,–,–,26,27,–
COc1cc2nc(CNc3ccc(C(=O)O)cc3)[nH]c(=O)c2cc1OC,0.5,–,–,30,8,–
COc1ccc(-c2nc(N=[N+]=[N-])c3cc(OC)c(OC)cc3n2)cc1,42,10,7,58,48,–
CCCCn1c(-c2ccc(-c3nnn[nH]3)cc2)nc2cc(OC)c(OC)cc2c1=O,2,–,–,15,8,–
COc1cc2nc(-c3cccc(Cl)c3)[nH]c(=O)c2cc1OC,42,–,–,35,37,–
